Experimental data as given in ChEMBL document CHEMBL3352174, “Identification of a New RXRα Antagonist Targeting the Coregulator-Binding Site” (ACS Med Chem Lett, 2014).
Calls of active or inactive are those of the source. The rule behind the calls is not given here.

Tests used:
[1] = target: T1, Retinoic acid receptor RXR-alpha (Homo sapiens) (UniProt P19793); experiment: Antagonist activity against RXRalpha in human PC3 cells assessed as inhibition of AKT phosphorylation at 5 and 10 uM after 24 hrs by Western blotting method; assay type: cell-based; conditions: PC-3
T1 sequence (whole entry): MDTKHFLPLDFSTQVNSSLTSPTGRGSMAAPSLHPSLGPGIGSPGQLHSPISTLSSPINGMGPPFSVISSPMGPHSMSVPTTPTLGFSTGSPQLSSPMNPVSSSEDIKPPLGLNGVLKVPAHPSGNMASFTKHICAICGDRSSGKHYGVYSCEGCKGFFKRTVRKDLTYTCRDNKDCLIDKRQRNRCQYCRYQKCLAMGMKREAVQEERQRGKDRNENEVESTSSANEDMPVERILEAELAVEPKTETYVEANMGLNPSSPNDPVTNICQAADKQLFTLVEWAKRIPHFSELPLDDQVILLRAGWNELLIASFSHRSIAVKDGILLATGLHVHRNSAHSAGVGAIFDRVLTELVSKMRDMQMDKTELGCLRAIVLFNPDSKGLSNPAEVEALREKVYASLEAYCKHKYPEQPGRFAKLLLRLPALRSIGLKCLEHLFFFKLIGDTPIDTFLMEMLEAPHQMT

[2] = target: T1, Retinoic acid receptor RXR-alpha (Homo sapiens); experiment: Antagonist activity against RXRalpha in human colon cancer cells assessed as inhibition of AKT phosphorylation at 5 and 10 uM after 24 hrs by Western blotting method; assay type: cell-based; conditions: Cancer cell lines
HepG2 [3] = experiment: Induction of apoptosis in human HepG2 cells assessed as PARP cleavage at 5 and 10 uM by immunoblotting method; assay type: functional, cell-based
Method in brief: (§1)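 A549 or HepG2 cells were treated with compound for 24 h, with or without subsequent TNFα (20 ng/mL) for 30 min. Lysates were immunoblotted for PARP cleavage as the apoptosis marker. One of three to five similar experiments shown.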

HepG2 [4] = experiment: Induction of apoptosis in TNFalpha-stimulated human HepG2 cells assessed as PARP cleavage at 5 and 10 uM pre-treated for 24 hrs before TNFalpha addition by immunoblotting method; assay type: functional, cell-based; method in brief: as §1
[5] = target: T2, Glucocorticoid receptor (Homo sapiens) (UniProt P04150); experiment: Antagonist activity against GRalpha ligand binding domain (unknown origin) expressed in human MCF7 cells assessed as inhibition of dexamethasone-induced receptor transactivation at 10 uM after 18 hrs by luciferase reporter gene based mammalian one-hybrid assay; assay type: cell-based
T2 sequence (whole entry): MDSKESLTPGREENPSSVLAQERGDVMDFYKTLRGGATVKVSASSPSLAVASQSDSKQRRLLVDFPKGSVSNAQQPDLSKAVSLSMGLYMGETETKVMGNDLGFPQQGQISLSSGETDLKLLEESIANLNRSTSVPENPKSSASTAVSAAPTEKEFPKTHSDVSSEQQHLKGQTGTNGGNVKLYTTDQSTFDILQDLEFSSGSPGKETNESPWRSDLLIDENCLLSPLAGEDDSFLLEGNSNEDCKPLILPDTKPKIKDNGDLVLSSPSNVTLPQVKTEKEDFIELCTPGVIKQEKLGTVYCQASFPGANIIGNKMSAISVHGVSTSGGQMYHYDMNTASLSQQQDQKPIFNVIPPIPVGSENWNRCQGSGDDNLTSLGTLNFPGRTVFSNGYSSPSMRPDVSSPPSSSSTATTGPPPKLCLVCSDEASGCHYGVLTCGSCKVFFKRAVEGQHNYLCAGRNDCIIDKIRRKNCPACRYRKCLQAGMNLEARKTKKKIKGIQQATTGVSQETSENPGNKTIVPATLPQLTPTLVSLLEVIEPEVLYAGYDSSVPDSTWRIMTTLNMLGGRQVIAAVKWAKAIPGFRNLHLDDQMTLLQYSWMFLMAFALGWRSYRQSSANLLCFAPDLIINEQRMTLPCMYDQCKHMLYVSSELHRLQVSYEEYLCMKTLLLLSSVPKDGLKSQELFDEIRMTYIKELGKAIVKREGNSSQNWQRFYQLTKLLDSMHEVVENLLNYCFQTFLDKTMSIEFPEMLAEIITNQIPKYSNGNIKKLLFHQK

[6] = target: T3, Retinoic acid receptor gamma (Homo sapiens) (UniProt P13631); experiment: Antagonist activity against RARgamma ligand binding domain (unknown origin) expressed in human MCF7 cells assessed as inhibition of ATRA-induced receptor transactivation at 10 uM after 18 hrs by luciferase reporter gene based mammalian one-hybrid assay; assay type: cell-based
T3 sequence (whole entry): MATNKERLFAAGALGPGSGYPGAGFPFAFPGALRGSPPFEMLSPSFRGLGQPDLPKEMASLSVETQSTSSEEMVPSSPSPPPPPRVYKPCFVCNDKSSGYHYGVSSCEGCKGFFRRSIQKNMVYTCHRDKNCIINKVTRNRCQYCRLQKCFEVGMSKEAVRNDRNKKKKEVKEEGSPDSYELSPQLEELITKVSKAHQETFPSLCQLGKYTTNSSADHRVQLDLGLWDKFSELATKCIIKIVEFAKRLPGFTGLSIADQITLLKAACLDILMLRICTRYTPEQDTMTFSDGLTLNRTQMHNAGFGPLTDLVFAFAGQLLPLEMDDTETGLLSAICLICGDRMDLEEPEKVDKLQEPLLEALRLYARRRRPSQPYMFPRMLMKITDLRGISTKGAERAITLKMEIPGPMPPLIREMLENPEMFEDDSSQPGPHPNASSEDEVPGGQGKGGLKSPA
Method in brief: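 MCF-7 cells co-transfected with pG5-Luc and the pBind-LBD fusion: Nur77, RARγ or ER. Agonists were all-trans-RA 10⁻⁷ M for RARγ and Nur77, and propyl pyrazole triol 10 μM for ER. Compound at 10 μM for 18 h. Dual-luciferase read-out normalized to Renilla. Mean ± SD.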

[7] = target: T1, Retinoic acid receptor RXR-alpha (Homo sapiens); experiment: Antagonist activity against RXRalpha in human A549 cells assessed as inhibition of AKT phosphorylation at 5 and 10 uM after 24 hrs by Western blotting method; assay type: cell-based
Method in brief: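 A549 or HepG2 cells were exposed to compound for 24 h, then with or without TNFα (20 ng/mL) for 30 min more. Lysates were immunoblotted for AKT activation. One of three to five similar experiments shown.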

Structure (SMILES): Cc1cc(=O)oc2c(/C=N/NC(=O)CSc3nc4ccccc4s3)c(O)ccc12
- inhibition [1]: Active
- inhibition [2]: Active
- Activity (HepG2 [3]): Active
- Activity (HepG2 [4]): Active
- inhibition [5]: inactive
- inhibition [6]: Active
- inhibition [7]: Dose-dependent effect
